According to ChEMBL document CHEMBL1147940, “Differential receptor binding characteristics of consecutive phenylalanines in micro-opioid specific peptide ligand endomorphin-2” (Bioorg Med Chem, 2007):
Residues, ends and D or L forms follow the SMILES beside them.

What was measured:
[1] = target: Delta-type opioid receptor (Rattus norvegicus, UniProt P33533); assay: Displacement of [3H]deltorphin2 from delta opioid receptor in rat brain membrane; assay type: cell membranes
Mu-type opioid receptor = Mu-type opioid receptor (Rattus norvegicus, UniProt P33535); assay: Displacement of [3H]DAGO from mu opioid receptor in rat brain membrane; assay type: cell membranes
Chain of Mu-type opioid receptor (P33535 whole entry): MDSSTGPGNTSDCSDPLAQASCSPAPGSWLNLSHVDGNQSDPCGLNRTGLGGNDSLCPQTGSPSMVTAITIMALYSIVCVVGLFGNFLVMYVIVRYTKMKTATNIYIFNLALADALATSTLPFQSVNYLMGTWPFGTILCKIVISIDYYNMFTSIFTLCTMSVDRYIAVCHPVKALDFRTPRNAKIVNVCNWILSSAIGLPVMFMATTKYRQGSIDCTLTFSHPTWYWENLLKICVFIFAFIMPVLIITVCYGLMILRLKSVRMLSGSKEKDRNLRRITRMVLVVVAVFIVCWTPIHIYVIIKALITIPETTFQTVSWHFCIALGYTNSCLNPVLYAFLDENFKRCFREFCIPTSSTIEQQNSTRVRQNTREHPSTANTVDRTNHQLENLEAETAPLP

[2] = target: Opioid receptors; mu & delta (Rattus norvegicus) (UniProt P33533+P33535); assay: Selectivity for rat mu opioid receptor over rat delta opioid; assay type: protein assay
Chain of Opioid receptors; mu & delta (Rattus norvegicus) (P33533 whole entry, looked up): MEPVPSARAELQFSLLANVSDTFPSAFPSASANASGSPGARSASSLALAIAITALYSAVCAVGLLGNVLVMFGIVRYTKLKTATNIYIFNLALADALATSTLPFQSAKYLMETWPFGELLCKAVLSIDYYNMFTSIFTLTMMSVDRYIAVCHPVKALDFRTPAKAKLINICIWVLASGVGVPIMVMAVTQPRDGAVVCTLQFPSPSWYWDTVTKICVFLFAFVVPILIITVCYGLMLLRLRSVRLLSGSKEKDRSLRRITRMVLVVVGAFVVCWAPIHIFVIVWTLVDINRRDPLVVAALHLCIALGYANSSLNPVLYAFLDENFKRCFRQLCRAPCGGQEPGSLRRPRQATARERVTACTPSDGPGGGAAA
Chain of Opioid receptors; mu & delta (Rattus norvegicus) (P33535 whole entry, looked up): as the sequence (P33535 whole entry) above
Method in brief: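 Ratio of IC50 values from [3H]deltorphin II (delta) and [3H]DAGO (mu) displacement on rat brain membranes. Each used 0.25 nM tracer, 60 min incubation at room temperature in Tris-HCl pH 7.55 with 0.1% BSA and bacitracin, and filtration with scintillation counting.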

Chain of Delta-type opioid receptor (P33533 whole entry): as the sequence (P33533 whole entry, looked up) above

With `NC(=O)[C@H](Cc1ccc(O)cc1)NC(=O)[C@H](Cc1ccccc1)NC(=O)[C@@H]1CCCN1C(=O)[C@@H](N)Cc1ccc(O)cc1` (H-YPFY-NH2) the IC50 [1] was 54.5 µM, the IC50 (Mu-type opioid receptor) was 0.0622 µM and the Ratio IC50 [2] was 5.2.
For `NC(=O)[C@H](Cc1c[nH]c2ccccc12)NC(=O)[C@H](Cc1ccccc1)NC(=O)[C@@H]1CCCN1C(=O)[C@@H](N)Cc1ccc(O)cc1` (H-YPFW-NH2), the IC50 [1] was > 1000 µM and the IC50 (Mu-type opioid receptor) was 0.0871 µM.
For `CCCC[C@H](NC(=O)[C@H](Cc1ccccc1)NC(=O)[C@@H]1CCCN1C(=O)[C@@H](N)Cc1ccc(O)cc1)C(N)=O` (HELM PEPTIDE1{Y.P.F.[Nle].[am]}$$$$V2.0), the IC50 [1] was > 1000 µM and the IC50 (Mu-type opioid receptor) was 0.0339 µM.
In the case of `C[C@H](NC(=O)[C@@H]1CCCN1C(=O)[C@@H](N)Cc1ccc(O)cc1)C(=O)N[C@@H](Cc1ccccc1)C(N)=O` (H-YPAF-NH2), the IC50 (Mu-type opioid receptor) is reported as 3.81 µM.
`CCCC[C@H](NC(=O)[C@@H]1CCCN1C(=O)[C@@H](N)Cc1ccc(O)cc1)C(=O)N[C@@H](Cc1ccccc1)C(N)=O` (HELM PEPTIDE1{Y.P.[Nle].F.[am]}$$$$V2.0) was tested, and the IC50 [1] was 15.2 µM, the IC50 (Mu-type opioid receptor) was 0.23 µM and the Ratio IC50 [2] was 66.1.
`NC(=O)[C@H](Cc1ccccc1)NC(=O)[C@H](CC1CCCCC1)NC(=O)[C@@H]1CCCN1C(=O)[C@@H](N)Cc1ccc(O)cc1` (HELM PEPTIDE1{Y.P.[Cha].F.[am]}$$$$V2.0) was tested, and the IC50 [1] was 3.15 µM, the IC50 (Mu-type opioid receptor) was 0.148 µM and the Ratio IC50 [2] was 21.3.
In the case of `C[C@@H](NC(=O)[C@@H](N)Cc1ccc(O)cc1)C(=O)NCC(=O)N(C)[C@@H](Cc1ccccc1)C(=O)NCCO` [DAMGO], the IC50 [1] is reported as 0.727 µM.
In the case of `CC(C)C[C@H](NC(=O)[C@H](Cc1ccccc1)NC(=O)[C@@H]1CCCN1C(=O)[C@@H](N)Cc1ccc(O)cc1)C(N)=O` (H-YPFL-NH2), the IC50 [1] is reported as > 1000 µM and the IC50 (Mu-type opioid receptor) is reported as 0.062 µM.
Work on `NC(=O)[C@H](Cc1ccccc1)NC(=O)[C@H](Cc1c(F)c(F)c(F)c(F)c1F)NC(=O)[C@@H]1CCCN1C(=O)[C@@H](N)Cc1ccc(O)cc1` yielded an IC50 [1] of 11.7 µM, an IC50 (Mu-type opioid receptor) of 0.0117 µM and a Ratio IC50 [2] of 1000.
For `CC(C)[C@H](NC(=O)[C@@H]1CCCN1C(=O)[C@@H](N)Cc1ccc(O)cc1)C(=O)N[C@@H](Cc1ccccc1)C(N)=O` (H-YPVF-NH2), the IC50 [1] was > 1000 µM and the IC50 (Mu-type opioid receptor) was 2.65 µM.
For `NC(=O)[C@H](Cc1ccccc1)NC(=O)[C@H](Cc1ccc(O)cc1)NC(=O)[C@@H]1CCCN1C(=O)[C@@H](N)Cc1ccc(O)cc1` (H-YPYF-NH2), the IC50 [1] was 5.72 µM, the IC50 (Mu-type opioid receptor) was 1.1 µM and the Ratio IC50 [2] was 5.2.
With `NCCCC[C@H](NC(=O)[C@@H]1CCCN1C(=O)[C@@H](N)Cc1ccc(O)cc1)C(=O)N[C@@H](Cc1ccccc1)C(N)=O` (H-YPKF-NH2) the IC50 (Mu-type opioid receptor) was > 1000 µM.
`CC(C)[C@H](NC(=O)[C@H](Cc1ccccc1)NC(=O)[C@@H]1CCCN1C(=O)[C@@H](N)Cc1ccc(O)cc1)C(N)=O` (H-YPFV-NH2) was tested, and the IC50 [1] was > 1000 µM and the IC50 (Mu-type opioid receptor) was 0.0765 µM.
In the case of `NC(=O)[C@H](Cc1c[nH]cn1)NC(=O)[C@H](Cc1ccccc1)NC(=O)[C@@H]1CCCN1C(=O)[C@@H](N)Cc1ccc(O)cc1` (H-YPFH-NH2), the IC50 [1] is reported as > 1000 µM and the IC50 (Mu-type opioid receptor) is reported as 0.138 µM.
Molecule `NC(=O)[C@H](Cc1c(F)c(F)c(F)c(F)c1F)NC(=O)[C@H](Cc1ccccc1)NC(=O)[C@@H]1CCCN1C(=O)[C@@H](N)Cc1ccc(O)cc1` has an IC50 [1] of 8.04 µM, an IC50 (Mu-type opioid receptor) of 0.00274 µM and a Ratio IC50 [2] of 1000.
In the case of `C[C@H](NC(=O)[C@H](Cc1ccccc1)NC(=O)[C@@H]1CCCN1C(=O)[C@@H](N)Cc1ccc(O)cc1)C(N)=O` (H-YPFA-NH2), the IC50 (Mu-type opioid receptor) is reported as 0.0854 µM.
With `CC(C)C[C@H](NC(=O)[C@@H]1CCCN1C(=O)[C@@H](N)Cc1ccc(O)cc1)C(=O)N[C@@H](Cc1ccccc1)C(N)=O` (H-YPLF-NH2) the IC50 [1] was > 1000 µM and the IC50 (Mu-type opioid receptor) was 0.926 µM.
For `NCCCC[C@H](NC(=O)[C@H](Cc1ccccc1)NC(=O)[C@@H]1CCCN1C(=O)[C@@H](N)Cc1ccc(O)cc1)C(N)=O` (H-YPFK-NH2), the IC50 (Mu-type opioid receptor) was 0.408 µM.
In the case of `NC(=O)[C@H](Cc1ccccc1)NC(=O)[C@H](Cc1c[nH]cn1)NC(=O)[C@@H]1CCCN1C(=O)[C@@H](N)Cc1ccc(O)cc1` (H-YPHF-NH2), the IC50 [1] is reported as > 1000 µM and the IC50 (Mu-type opioid receptor) is reported as 4.49 µM.
In the case of `NC(=O)[C@H](CC1CCCCC1)NC(=O)[C@H](Cc1ccccc1)NC(=O)[C@@H]1CCCN1C(=O)[C@@H](N)Cc1ccc(O)cc1` (HELM PEPTIDE1{Y.P.F.[Cha].[am]}$$$$V2.0), the IC50 [1] is reported as 11.4 µM, the IC50 (Mu-type opioid receptor) is reported as 0.917 µM and the Ratio IC50 [2] is reported as 21.3.
